Assay results taken from ChEMBL document CHEMBL1131605, “Synthesis and pharmacological activity of triazolo[1,5-a]triazine derivatives inhibiting eosinophilia” (1998).

Assays:
Type in all cases: functional
Rattus norvegicus [1] = assay: Percent inhibition value on the Sephadex-induced lung eosinophilia model at an intraperitoneal (ip) dose of 3 mg/kg
Outline: (§1)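 Male Wistar rats, five per group; Sephadex G-200 (0.5 mg/mL in sterile saline, swollen by boiling 5 h), 1 mL injected via tail vein on days 0, 3 and 5; drug or vehicle given ip 10 min before each Sephadex injection. Day 7: lavage with heparinized PBS (37 °C), repeated, pooled; cells counted microscopically. Inhibition (%) from group-mean eosinophil/total-cell ratio versus vehicle.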

Rattus norvegicus [2] = assay: Percent inhibition value on the Sephadex-induced lung eosinophilia model at an intraperitoneal (ip) dose of 30 mg/kg; outline: as §1
Rattus norvegicus [3] = assay: Percent inhibition value on the Sephadex-induced lung eosinophilia model at an intraperitoneal (ip) dose of 0.1 mg/kg; outline: as §1

Row | Compound | inhibition in vivo at 3 mg/kg (Rattus norvegicus [1]) | inhibition in vivo at 30 mg/kg (Rattus norvegicus [2]) | further results
1 | C/N=C(\S)n1nc(-c2ccc(Cl)cc2)nc1N | 88% | – | –
2 | Cc1nc2nc(-c3ccc(Cl)cc3)nn2c(=S)n1C | 60% | – | –
3 | C/N=C(\S)n1nc(Cc2ccccc2)nc1N | -24% | – | –
4 | CSc1nc(N)nc2ncnn12 | – | -29% | –
5 | C/N=C(\S)n1nc(-c2ccc(Cl)nc2)nc1N | -9% | – | –
6 | Cn1cnc2nc(-c3ccc(Cl)cc3Cl)nn2c1=S | 90% | – | –
7 | C/N=C(\S)n1nc(-c2ccc(Cl)cn2)nc1N | -2% | – | –
8 | Cn1cnc2ncnc-2c1S | – | 9% | –
9 | CCCCn1cnc2ncnn2c1=S | – | 23% | –
10 | C/N=C(\S)n1nc(-c2ccc(Cl)c3ccccc23)nc1N | 14% | – | –
11 | Cc1nc2ncnn2c(=S)n1C | – | 18% | –
12 | Cn1cnc2nc(-c3ccccc3)nn2c1=S | – | -1% | –
13 | Cn1cnc2nc(-c3ccc(C#N)cc3)nn2c1=S | – | 79% | –
14 | C/N=C(\S)n1nc(Oc2ccccc2)nc1N | -5% | – | –
15 | Cn1cnc2nc(-c3ccc(C(F)(F)F)cc3)nn2c1=S | 87% | – | –
16 | CCOc1ncnc2ncnn12 | – | 6% | –
17 | Cn1c(-c2ccccc2)nc2nc(-c3ccc(Cl)cc3)nn2c1=S | 5% | – | –
18 | C/N=C(\S)n1nc(-c2ccco2)nc1N | 18% | – | –
19 | CNc1nc(NC)n2ncnc2n1 | – | 38% | –
20 | C/N=C(\S)n1nc(-c2cccs2)nc1N | -7% | – | –

Row | Compound | inhibition in vivo at 3 mg/kg (Rattus norvegicus [1]) | inhibition in vivo at 30 mg/kg (Rattus norvegicus [2]) | further results
21 | CCCn1cnc2ncnn2c1=S | – | 49% | –
22 | Cn1cnc2nc(-c3ccc(Cl)cc3)nn2c1=S | 90% | 92% | –
23 | CCOC(=O)C(=O)Nc1nc2ncn(C)c(=S)n2n1 | – | -2% | –
24 | Cn1c(-c2ccccc2)nc2ncnn2c1=S | – | 29% | –
25 | C[C@@H]1C[C@H]2[C@@H]3CCC4=CC(=O)C=C[C@]4(C)[C@@]3(F)[C@@H](O)C[C@]2(C)[C@@]1(O)C(=O)CO [DEXAMETHASONE] | – | – | inhibition in vivo at 0.1 mg/kg (Rattus norvegicus [3]): 95%
26 | C/N=C(\S)n1nc(C#Cc2ccccc2)nc1N | 0% | – | –
27 | Cn1cnc2nncc-2c1S | – | -13% | –
28 | Cn1cnc2ccccc2c1=S | – | 22% | –
29 | CNC(=S)n1nc(SC)nc1N | – | 54% | –
30 | Cn1cnc2nc(-c3ccc(Cl)c(Cl)c3)nn2c1=S | 89% | – | –
31 | C/N=C(\S)n1nc(-c2ccc(-c3ccccc3)cc2)nc1N | 58% | – | –
32 | Cn1cnc2ncnn2c1=O | – | 17% | –
33 | CNC(=S)n1nc(/N=C/c2ccccc2)nc1N | 37% | – | –
34 | C/N=C(\S)n1nc(/C=C/c2ccc(Cl)cc2)nc1N | 25% | – | –
35 | Cn1cnc2nc(-c3ccc(Br)cc3)nn2c1=S | 84% | – | –
36 | CSc1nc(N)n2ncnc2n1 | – | -7% | –
37 | Cn1cnc2ncnn2c1=S | – | 69% | –
38 | c1nc2nc(NC3CCCCC3)nc(NC3CCCCC3)n2n1 | – | 1% | –
39 | Cn1cnc2nc(-c3ccc(F)cc3)nn2c1=S | 38% | – | –
